Assay [1] concerns the target T1, GABA-A receptor; anion channel (Bos taurus) (UniProt P10063+P08220+P20237+P08219+P10064+P22300). The assay is described as follows: GABA ratio (where GABA ratio = IC50 (compound) / IC50 (compound + 10 uM GABA)). In kind it is protein-complex assay. In outline:
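Ratio of IC50 for [3H]flunitrazepam displacement measured without GABA to IC50 measured with 10 μM GABA. Used as a rough in vitro gauge of intrinsic activity. Five independent experiments.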

A short description of assay [2]: Binding affinity at bovine Benzodiazepine receptor by [3H]flunitrazepam displacement. In short, it runs like this:
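[3H]flunitrazepam displacement; IC50 from log-probit plots, converted to Ki. Run for compounds giving enough inhibition in a 10 μM screen.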

Assay [3] deals with T1, GABA-A receptor; anion channel (Bos taurus). The assay is described as follows: inhibition of [3H]flunitrazepam binding to GABA-A benzodiazepine receptor of bovine brain membranes. In kind it is cell membranes. Conditions: concentration not given here.
The target is the same in assay [4]. Description: Inhibition of [3H]flunitrazepam binding to GABA-A benzodiazepine receptor of bovine brain membranes at 10e-5 M. Type of assay: cell membranes. In short, it runs like this: (§1)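 Percent inhibition of [3H]flunitrazepam binding, with test compound at 10 μM. Ethanol used as solvent in one case.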
The target is the same in assay [5]. The assay is described as follows: Percentage inhibition of [3H]flunitrazepam binding to GABA-A benzodiazepine receptor of bovine brain membranes. Type of assay: cell membranes. The following applies: concentration not given here. In outline:
as §1

On to `CCOC(=O)c1nc2c3cc(Cl)ccc3oc(=O)n2n1`, for which the GR in assay [1] worked out at 1.2. The same compound came in with a Ki in assay [2] of 125 nM.
The corresponding values for `COc1ccc2oc(=O)n3nc(-c4ccccc4F)nc3c2c1` are 1.13 and 43.7 nM.
With `O=c1oc2ccccc2c2nc(-c3ccccc3)nn12`, in assay [1], the GR came to 0.98. In assay [2], this compound came in with a Ki of 132 nM.
Regarding `O=c1oc2ccc(Cl)cc2c2nc(-c3ccc(Cl)cc3)nn12`, in assay [3], the inhibition stood at 3%.
`COc1ccc(-c2nc3c4cc(Cl)ccc4oc(=O)n3n2)cc1`: the GR in assay [1] came to 0.5. Also, the Ki in assay [2] was determined as 72.8 nM.
The compound `COc1ccc2c(c1)oc(=O)n1nc(-c3ccccc3F)nc21` had an inhibition in assay [4] of 45%.
As to `CCOC(=O)c1nc2c3ccccc3oc(=O)n2n1`, the GR in assay [1] came to 0.81. The compound further returned a Ki in assay [2] of 120 nM.
For the compound `Cc1ccc2oc(=O)n3nc(-c4ccccc4F)nc3c2c1`, the GR in assay [1] was 0.84. The same compound showed a Ki in assay [2] of 44.8 nM.
The corresponding values for `O=c1oc2ccc(Cl)cc2c2nc(-c3ccoc3)nn12` are 0.8 and 105 nM.
In assay [5], `O=c1oc2ccccc2c2nc(-c3ccc(Cl)cc3)nn12` returned an inhibition of 0%.
Consider `O=c1oc2ccccc2c2nc(-c3ccccc3F)nn12`, for which, in assay [1], the GR is 0.95. This compound yielded an inhibitory constant (Ki) in assay [2] of 15.3 nM.
In the same order, the values of `O=c1oc2ccc(Cl)cc2c2nc(-c3ccccc3F)nn12` are 0.9 and 5.2 nM.
The corresponding values for `O=c1oc2ccc(Cl)cc2c2nc(-c3ccccc3)nn12` are 0.78 and 568 nM.
The corresponding values for `O=c1oc2ccc(Cl)cc2c2nc(-c3cccc(F)c3F)nn12` are 1.11 and 11.8 nM.
As to `O=c1oc2cc(Cl)ccc2c2nc(-c3ccccc3F)nn12`, the inhibition in assay [3] is 47%.
For the compound `O=c1oc2ccc(Cl)cc2c2nc(-c3c(F)cccc3F)nn12`, the GR in assay [1] worked out at 0.76. This compound came in with a Ki in assay [2] of 42.2 nM.
In the same order, the values of `O=c1oc2ccc(Cl)cc2c2nc(-c3ccco3)nn12` are 0.9 and 62.3 nM.
As for `O=c1oc2ccccc2c2nc(-c3cccs3)nn12`, the GR in assay [1] came out at 0.98. In assay [2], this compound showed a Ki of 32.1 nM.
The corresponding values for `COc1ccc(-c2nc3c4ccccc4oc(=O)n3n2)cc1` are 1.31 and 300 nM.
In the same order, the values of `O=c1oc2ccc(Cl)cc2c2nc(-c3cccs3)nn12` are 0.8 and 100 nM.
With `O=c1oc2ccc(Cl)cc2c2nc(-c3ccsc3)nn12`, the GR in assay [1] amounted to 1.02. This compound also yielded a Ki in assay [2] of 211 nM.
The corresponding values for `O=c1oc2ccccc2c2nc(-c3ccco3)nn12` are 0.84 and 27.9 nM.

The term Ki denotes the dissociation constant of the complex between target and ligand, obtained from inhibition or displacement. A higher Ki goes with weaker binding. Usually inhibition stands for the drop in the measured response relative to a control, in per cent. Read a low inhibition as a response near the control.

(Values after ChEMBL document CHEMBL1128400, “Synthesis of some 2-aryl-1,2,4-triazolo[1,5-c][1,3]benzoxazin-5-ones as tools to define the essential pharmacophoric descriptors of a benzodiazepine receptor ligand” (J Med Chem, 1995).)
